Assays:
resistant tumor cells = assay: Ex-vivo medulloblastoma proliferation assay; assay type: cell-based, mouse; conditions: cells freshly isolated from resistant tumors
[1] = system: Ptch+/−p53−/− medulloblastoma tumors; assay: Ptch+/−p53−/− medulloblastoma allograft efficacy study in nude mice; assay type: in vivo, mouse
Mouse Smo S391N = Mouse Smo S391N (Mus musculus, UniProt P56726, S391N); assay type: cell-based
Summary of the method: (§1)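 C3H10T1/2 cells transiently co-transfected with HA-tagged mouse Smo (wild-type or point mutant, in pcDNA3.1), a Gli-luciferase reporter and TK-driven renilla luciferase. Serial dilutions of test compound (0.001 to 10 μM final) added 24 h post-transfection. Firefly and renilla luciferase read by dual-luciferase assay after a further 24 h. Percent inhibition calculated relative to DMSO control.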

Mouse Smo G457S = Mouse Smo G457S (Mus musculus, UniProt P56726, G457S); assay type: cell-based
Summary of the method: as §1

[2] = system: Ptch+/−Hic+/− medulloblastoma tumors; assay: Ptch+/−Hic+/− medulloblastoma allograft efficacy study in nude mice; assay type: in vivo, mouse
Mouse Smo D388N = Mouse Smo D388N (Mus musculus, UniProt P56726, D388N); assay type: cell-based
Summary of the method: as §1

human Smo = human Smo (Homo sapiens, UniProt Q99835); assay: Smo Agonist 1.5 displacement assay, human Smo; assay type: binding
Mouse Smo Wild-type = Mouse Smo Wild-type (Mus musculus, UniProt P56726); assay type: cell-based
Summary of the method: as §1

Mouse Smo L225R = Mouse Smo L225R (Mus musculus, UniProt P56726, L225R); assay type: cell-based
Summary of the method: as §1

[3] = system: Gli1, Ptch1, Ptch2 and CyclinD1 mRNA; assay: Hh target gene mRNA in Ptch+/−Hic1+/− medulloblastoma allografts in nude mice; assay type: in vivo, mouse; conditions: Ptch+/−Hic1+/− allograft, oral, initial treatment
Gli1 mRNA = Gli1 mRNA in Ptch+/−p53−/− medulloblastoma allografts in nude mice; assay type: in vivo, mouse; conditions: oral, 20 mg/kg/day qd
Mouse Smo N223D = Mouse Smo N223D (Mus musculus, UniProt P56726, N223D); assay type: cell-based
Summary of the method: as §1

mouse Smo = mouse Smo (Mus musculus, UniProt P56726); assay: Smo Agonist 1.5 displacement assay, mouse Smo; assay type: binding
Sequence of mouse Smo (P56726 33-793): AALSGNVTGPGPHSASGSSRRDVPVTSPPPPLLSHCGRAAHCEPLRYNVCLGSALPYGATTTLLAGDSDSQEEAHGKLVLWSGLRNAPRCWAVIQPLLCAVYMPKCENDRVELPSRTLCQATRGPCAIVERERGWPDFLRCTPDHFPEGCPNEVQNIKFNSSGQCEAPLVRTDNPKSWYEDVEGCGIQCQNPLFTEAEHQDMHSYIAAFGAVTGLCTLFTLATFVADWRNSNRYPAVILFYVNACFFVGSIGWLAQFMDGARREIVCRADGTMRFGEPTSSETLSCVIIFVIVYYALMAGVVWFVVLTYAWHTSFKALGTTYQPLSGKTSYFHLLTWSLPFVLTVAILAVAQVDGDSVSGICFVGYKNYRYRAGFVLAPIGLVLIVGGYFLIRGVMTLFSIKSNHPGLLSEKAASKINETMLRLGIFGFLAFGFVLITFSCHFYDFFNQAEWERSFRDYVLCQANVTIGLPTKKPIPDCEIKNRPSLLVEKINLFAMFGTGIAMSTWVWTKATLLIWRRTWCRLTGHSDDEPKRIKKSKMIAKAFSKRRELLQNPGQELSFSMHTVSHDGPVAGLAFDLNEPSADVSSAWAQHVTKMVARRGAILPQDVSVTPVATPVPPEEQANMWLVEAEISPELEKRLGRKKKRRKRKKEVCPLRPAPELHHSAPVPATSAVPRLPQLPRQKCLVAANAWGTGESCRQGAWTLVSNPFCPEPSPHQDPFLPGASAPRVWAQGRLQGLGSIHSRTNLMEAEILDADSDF

Sequence of Mouse Smo L225R (P56726 33-793 L225R): as the sequence (P56726 33-793) above, with L193R counted along it
Sequence of Mouse Smo Wild-type (P56726 33-793): as the sequence (P56726 33-793) above
Sequence of Mouse Smo G457S (P56726 33-793 G457S): as the sequence (P56726 33-793) above, with G425S counted along it
Sequence of Mouse Smo S391N (P56726 33-793 S391N): as the sequence (P56726 33-793) above, with S359N counted along it
Sequence of Mouse Smo D388N (P56726 33-793 D388N): as the sequence (P56726 33-793) above, with D356N counted along it
Sequence of human Smo (Q99835 28-787): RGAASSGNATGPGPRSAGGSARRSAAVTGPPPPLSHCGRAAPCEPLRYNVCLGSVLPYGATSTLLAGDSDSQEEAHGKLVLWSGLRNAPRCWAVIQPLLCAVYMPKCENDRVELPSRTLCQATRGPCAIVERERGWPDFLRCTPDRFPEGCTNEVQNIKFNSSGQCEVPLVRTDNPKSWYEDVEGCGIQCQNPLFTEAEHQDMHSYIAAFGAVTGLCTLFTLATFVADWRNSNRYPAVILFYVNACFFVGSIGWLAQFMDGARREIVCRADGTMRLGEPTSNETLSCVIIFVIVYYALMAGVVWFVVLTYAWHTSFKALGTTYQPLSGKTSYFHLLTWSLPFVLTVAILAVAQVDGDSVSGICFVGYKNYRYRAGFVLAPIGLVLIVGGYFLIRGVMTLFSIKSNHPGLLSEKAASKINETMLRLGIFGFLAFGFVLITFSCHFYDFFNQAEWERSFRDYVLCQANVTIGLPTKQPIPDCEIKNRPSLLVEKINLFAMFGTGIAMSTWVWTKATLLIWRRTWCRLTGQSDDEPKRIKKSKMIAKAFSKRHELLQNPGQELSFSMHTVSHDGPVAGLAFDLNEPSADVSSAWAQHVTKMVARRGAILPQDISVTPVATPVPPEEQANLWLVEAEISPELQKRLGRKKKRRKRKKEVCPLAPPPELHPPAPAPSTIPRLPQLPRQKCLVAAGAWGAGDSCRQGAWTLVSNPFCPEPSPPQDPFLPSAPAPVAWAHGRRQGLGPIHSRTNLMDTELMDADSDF
Sequence of Mouse Smo N223D (P56726 33-793 N223D): as the sequence (P56726 33-793) above, with N191D counted along it

HhAntag
growth of resistant tumor cells upon exposure (resistant tumor cells): largely unaffected

Nc1cc(C(F)(F)F)c(-c2cc(N3CCOCC3)nc(N3CCOCC3)n2)cn1 [NVP-BKM120, reference compound]
tumor growth inhibition in established NVP-LDE225 resistant tumors ([1]; treatment of established NVP-LDE225 resistant tumors, data not shown): modest but not statistically significant tumor growth inhibition

Cc1c(C(=O)Nc2ccc(N3C[C@@H](C)O[C@@H](C)C3)nc2)cccc1-c1ccc(OC(F)(F)F)cc1 [NVP-LDE225]
IC50 (Mouse Smo S391N): > 10000 nM
IC50 (Mouse Smo G457S): 400 nM
tumor response during initial treatment ([2]; Ptch+/−Hic1+/− allograft, oral): tumor regression
number of complete regressions ([2]; Ptch+/−Hic+/− allograft, after 61 days of treatment, n=8, NVP-LDE225 80 mg/kg/day qd, NVP-BEZ235 40 mg/kg/day qd): 1
tumor growth ([1]; 10 mg/kg/day, Ptch+/−p53−/− allograft): partial growth inhibition
IC50 (Mouse Smo D388N): > 10000 nM
IC50 (human Smo): 11 nM
IC50 (Mouse Smo Wild-type): 6 nM
IC50 (Mouse Smo L225R): > 10000 nM
Gli1, Ptch1, Ptch2 and CyclinD1 mRNA expression in tumors [3]: Pronounced inhibition
expression of Hh pathway target gene Gli1 in tumors (Gli1 mRNA): completely suppressed
IC50 (Mouse Smo N223D): > 10000 nM
IC50 (mouse Smo): 12 nM
